PMC6331719 (The EMBO Journal, 2018)

Key:
[1] = system: TG2 and CFTR; assay: Co-immunoprecipitation of TG2 and CFTR, Caco-2 cells; assay type: cell-based, human; details: Caco-2, pre-treatment
[2] = system: CFTR; assay: Proximity ligation assay CFTR / P31–43, Caco-2 cells; assay type: binding, human; details: short pre-incubation
Method in brief: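 Caco-2 cells were pre-incubated up to 20 min with VX-770 (10 μM), then exposed to P31–43. Cells were fixed in 4% PFA for 15 min at room temperature and blocked with 0.1% Triton X-100/0.5% BSA. Primary antibodies were applied overnight at 4°C and Duolink probes (1:5) for 1 h at 37°C. Ligation, rolling-circle amplification, red detection and DAPI counterstain followed.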

[3] = system: celiac PBMC; assay: Caco-2 / celiac PBMC bidimensional co-culture, cytokine release; assay type: cell-based, human; details: VX-770, P < 0.01
[4] = system: Caco‐2 cells; assay: Epithelial stress / innate immune markers by immunoblot, Caco-2 cells; assay type: cell-based, human
[5] = system: IL‐15 (Caco‐2 cells); assay: IL-15 production; assay type: cell-based, human; details: Caco-2, VX-770 pre-treatment, P < 0.001
[6] = system: Caco‐2CFTR‐KO cells; assay: IL-15 production and ERK1/2 phosphorylation, Caco-2 CFTR-KO cells; assay type: cell-based, human
[7] = system: celiac PBMC; assay: Caco-2 CFTR-KO / celiac PBMC co-culture, cytokine release; assay type: cell-based, human; details: VX-770, P31–43 and P57–68 challenge
[8] = system: BALB/c mice small intestine; assay: Small intestine protein markers; assay type: in vivo, mouse; details: VX-770 i.p. prior to gliadin
[9] = system: IL‐15 (Caco‐2 cells); assay: IL-15 in lower compartment of bidimensional culture; assay type: cell-based, human; details: VX-770, P < 0.001 vs. peptide combination
[10] = system: CFTR (Caco‐2 cells); assay: Ussing chamber, CFTR-dependent Cl- secretion in Caco-2 cells; assay type: cell-based, human; details: for Protection against P31–43-mediated reduction of chloride current: pre-incubation up to 20 min, VX-770 10 μM, Vrx-532 20 μM
Method in brief: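 Caco-2 or T84 monolayers grown on 0.4-μm Transwells to 800–1,200 Ω cm2, then mounted in Ussing chambers. Ringer both sides, 37°C, gassed with 95% O2/5% CO2. Cells pretreated 3 h with peptides (20 μg/ml) or PT gliadin (500 μg/ml), or given bath peptides (100 μM, 3–5 min) after 100 μM amiloride. VX-770 10 μM for 5 min. Forskolin 20 μM; peak CFTRinh172-sensitive Isc.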

[11] = system: BALB/c mice small intestine; assay: Small intestine transcript levels, BALB/c mice; assay type: in vivo, mouse; details: VX-770 i.p. prior to gliadin
[12] = system: NOD mice; assay: Gliadin-challenged NOD mice; assay type: in vivo, mouse; details: gliadin after diabetes onset, VX-770 i.p.
Method in brief: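 Female NOD mice with diabetes (blood glucose > 250 mg/dl, monitored weekly) were used at 12–13 weeks. They were challenged orally with gliadin for 4 consecutive weeks. VX-770 was given intraperitoneally 15 min before each challenge. n = 10 mice per group.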

[13] = system: BALB/c mice; assay: Intestinal permeability; assay type: in vivo, mouse; details: VX-770 i.p. prior to gliadin, 4 weeks
Method in brief: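 BALB/c mice kept ≥3 generations on a gluten-free diet were gavaged with gliadin (5 mg daily for 1 week, then thrice weekly for 3 weeks) ± intraperitoneal VX-770 15 min before; n = 10 per group. FITC-D4000 (600 mg/kg) was gavaged, and cardiac blood taken 1 h later. Plasma was diluted 1:1 in PBS and read at ex 485/em 528 nm against standards (50–0.312 μg/ml). Values are means ± SD of triplicate pooled samples.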

[14] = system: Caco‐2 cells; assay: Endosomal trafficking markers, Caco-2 cells; assay type: cell-based, human; details: for Protection from P31–43 effects on BECN1, hVps34, UVRAG, Rab5, Rab7: Caco-2, pre-incubation with potentiator
Method in brief: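 Endosomal fractions isolated from treated and untreated Caco-2 cells. Rab5 and Rab7 immunoblotted, with EEA-1 as loading control. Densitometry reported as mean ± SD of triplicate independent experiments. Potentiator VX-770 used at 10 μM.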

[15] = system: CFTR (small intestine, BALB/c mice); assay: Ussing chamber, small intestine of BALB/c mice; assay type: in vivo, mouse; details: VX-770 i.p. 15 min prior to gliadin, 4 weeks
Method in brief: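 BALB/c mice on a gluten-free diet for ≥3 generations were given oral gliadin (5 mg daily for 1 week, then thrice weekly for 3 weeks) ± VX-770; n = 10 per group. Small intestine tissue was mounted in Ussing chambers with identical Ringer on both sides, at 37°C, stirred and gassed with 95% O2/5% CO2.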

[16] = system: TG2; assay: TG2 activity and TG2-catalysed crosslinking in Caco-2 cells; assay type: cell-based, human; details: Caco-2, Ca2+ pulse, BAP incorporation
[17] = system: wild‐type mouse CFTR; details: ref Cui & McCarty, 2015; Cui et al, 2016; Zeng et al, 2017; cited from earlier work
[18] = system: CFTR (Caco-2 and T84 cells); assay: Iodide efflux by SPQ in intestinal epithelial cells; assay type: cell-based, human; details: 20 min pre-treatment with potentiator, n = 3
[19] = system: CFTR (Caco-2 cells); assay: CFTR stability, ubiquitination and plasma membrane level, Caco-2 cells; assay type: cell-based, human; details: Caco-2, pre-incubation with potentiator, 24 h
Method in brief: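 Caco-2 cells homogenised and spun at 2,300 × g for 15 min, then 16,000 × g for 1 h at 4°C. The membrane pellet was solubilised in Tris–HCl pH 7.4/EDTA buffer with 1% Triton X-100 and spun at 60,000 × g for 1 h to give the plasma-membrane fraction. Fraction used for IP or immunoblot against CFTR, ubiquitin, CHIP and related markers. Potentiator VX-770 at 10 μM.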

[20] = system: Caco‐2 cells; assay: F-actin confocal staining, Caco-2 cells; assay type: cell-based, human; details: Caco-2, 24 h, VX-770
[21] = system: NOD‐DQ8 mice; assay: Gliadin-challenged NOD-DQ8 mice; assay type: in vivo, mouse; details: gliadin 4 weeks, VX-770 i.p.
Method in brief: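 NOD.[…] AB0null mice expressing HLA-DQ8 (congenic NOD background), 10 per group. Oral gliadin or vehicle for 4 weeks: 5 mg daily for 1 week, then 5 mg thrice weekly for 3 weeks. VX-770 given intraperitoneally 15 min before each gliadin challenge.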

[22] = system: BALB/c mice small intestine; assay: Small intestine cytokine protein levels; assay type: in vivo, mouse; details: VX-770 i.p. prior to gliadin
Method in brief: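 BALB/c mice kept gluten-free for at least three generations, 10 weeks old, at least 10 per group. Oral gliadin or vehicle for 4 weeks (5 mg daily for 1 week, then thrice weekly for 3 weeks). Small-intestine homogenates assayed for IL-10 and TGF-β by ELISA, read in triplicate at 450 nm. Values normalised to Bradford protein.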

[23] = system: CFTR; assay: Co-immunoprecipitation of CFTR with biotinylated peptide, Caco-2 cells; assay type: binding, human; details: short pre-incubation, Caco-2
[24] = system: duodenal biopsies from CD patients; assay: Duodenal biopsies from CD patients, CD3+CD25+ cells in lamina propria; assay type: cell-based, human; details: Vrx-532 20 μM, 3 h pre-incubation

CC(C)(C)c1cc(C(C)(C)C)c(NC(=O)c2c[nH]c3ccccc3c2=O)cc1O [VX‐770]
Prevention of P31–43-induced TG2–CFTR interaction [1]: abolished the P31–43‐induced interaction of TG2 and CFTR | Effect of VX-770 on P31–43 interaction with CFTR (proximity ligation assay) [2]: abolished the interaction of P31–43 with CFTR | IL-10 levels [3]: increased IL‐10 levels | Prevention of IFN-γ production [3]: prevented the production of IFN‐γ by PT gliadin or peptide combination | Prevention of P31–43-induced NF-κB p65 translocation, NLRP3 expression, caspase-1 cleavage ([4]; Caco-2, VX-770): prevented additional pro‐inflammatory P31–43 effects | Protection from P31–43-induced epithelial stress (PPARγ, phERK1/2, HSP70) ([4]; Caco-2, pre-incubation with VX-770): protected Caco‐2 cells from signs of P31–43‐induced epithelial stress | P31–43-induced IL-15 production [5]: prevented the P31–43‐induced production of IL‐15 | IL-15 expression and ERK1/2 phosphorylation in CFTR-KO cells [6]: failed to modulate both IL‐15 expression and ERK1/2 phosphorylation in Caco‐2CFTR‐KO cells | Prevention of IFN-γ production with Caco-2 CFTR-KO [7]: failed to prevent the production of IFN‐γ by celiac PBMC | NKG2D upregulation on intraepithelial lymphocytes [8]: counteracted | NLRP3 expression [8]: counteracted gliadin‐induced NLRP3 expression | TG2 protein levels [8]: opposed the ability of gliadin to increase TG2 protein levels | NHERF-1 depletion ([8]; 4 weeks): abrogated the depletion of NHERF‐1 | Prevention of IL-15 accumulation [9]: prevented by VX‐770 | Effect of VX-770 on chloride current when added after P31–43 ([10]; P31–43 100 μM then VX-770 10 μM then Fsk): poorly active | Protection against P31–43-mediated reduction of chloride current [10]: prevented | Rorc and Tbet [11]: downregulated upon VX‐770 treatment | Protective effects in NOD mice [12]: protective effects of VX‐770 were confirmed in NOD mice | Intestinal permeability [13]: prevented the gliadin‐induced increase in intestinal permeability | P31–43-mediated increase in CD71 cell surface expression ([14]; Caco-2): blocked the P31–43‐mediated increase in the cell surface expression of transferrin receptor | Protection from P31–43 effects on BECN1, hVps34, UVRAG, Rab5, Rab7 [14]: counteracted | P31–43-induced CD71–SIgA interaction ([14]; Caco-2 pre-incubated with SIgA 1 h at 4°C): abrogated the ability of P31–43 to increase the interaction of CD71 with SIgA | CFTR function and protein expression, gliadin-sensitive mice [15]: prevented the gliadin‐induced decrease in CFTR function (Fig 5A) and protein expression | Effect on TG2-mediated transamidation reactions itself [16]: no impact on TG2‐mediated transamidation reactions | Potentiation of wild-type mouse CFTR channel function [17]: potentiate the ion channel function of wild‐type mouse CFTR | Protection of iodide efflux against P31–43 [18]: protecting intestinal epithelial cells against P31–43‐mediated CFTR inhibition | Prevention of P31–43 effects on CFTR stability / plasma membrane level [19]: prevented | Formation of F-actin stress fibers induced by P31–43 [20]: negated the capacity of P31–43 to induce the formation of F‐actin stress fibers | Protective effects in NOD-DQ8 mice [21]: in NOD‐DQ8 mice as well | IL-10 and TGF-β production [22]: improved IL‐10 and TGF‐β production | IL-21 expression [22]: inhibited the gliadin‐induced expression of IL‐21 | IL-15, IL-17A and IFN-γ mRNA and protein ([22]; P < 0.001): prevented the gliadin‐induced upregulation of IL‐15, IL‐17A, and IFN‐γ mRNA | Effect of VX-770 on P31–43 interaction with CFTR (co-immunoprecipitation) [23]: abolished the interaction of P31–43 with CFTR

Cc1ccc(O)c(-c2cc(-c3ccccc3)n[nH]2)c1 [Vrx‐532]
Abrogation of gliadin-peptide-induced CD3+CD25+ cell increase [24]: highly effective in abrogating these effects of gliadin peptides | Protection against P31–43-mediated reduction of chloride current [10]: prevented | Protection from P31–43 effects on BECN1, hVps34, UVRAG, Rab5, Rab7 [14]: counteracted | Protection of iodide efflux against P31–43 [18]: protecting intestinal epithelial cells against P31–43‐mediated CFTR inhibition | Prevention of P31–43 effects on CFTR stability / plasma membrane level [19]: prevented
